Reference: ChEMBL document CHEMBL1157783, “Synthesis, characterization and vasculoprotective effects of nitric oxide-donating derivatives of chrysin” (Bioorg Med Chem, 2010)
Activity calls are given as the source filed them. No cut-off for these calls is given here.

Experiments:
[1] = Inhibition of advanced glycation end product formation in phosphate buffered saline at pH 7.4 after 14 days by fluorospectrophotometry in presence of bovine serum albumin; assay type: physicochemical
[2] = molecular target: Aldo-keto reductase family 1 member B1 (Bos taurus, UniProt P16116); assay: Inhibition of aldose reductase from calf lense by AR assay
[3] = Induction of NO release in phosphate buffered saline of pH 7.4 at 100 uM after 1 hr by Griess assay in presence of L-cysteine; assay type: physicochemical; settings: buffer, pH 7.4, 1 h
Outline: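 Incubated 1 h at 37 °C in PBS pH 7.4 with L-cysteine. Reaction mixture treated with Griess reagent (sulfanilamide, N-naphthylethylenediamine dihydrochloride, phosphoric acid) for 10 min at room temperature, then absorbance read at 540 nm. Expressed as percent of a theoretical maximum of 1 mol NO per mol compound. Sodium nitroprusside as positive control.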

HepG2 = assay: Increase in glucose consumption in human HepG2 cells at 10 umol/L after 24 hrs by enzymatic method relative to control blank; assay type: functional, cell-based
Outline: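 HepG2 cells in high-glucose DMEM with 10% FBS, grown to 80–90% confluence, switched to DMEM with 1% FBS for 12 h, then treated 24 h in the same medium. Medium glucose measured enzymatically with a kit. Consumption taken as blank-well glucose minus remaining glucose, then adjusted for cell number by MTT. Vehicle 0.1% DMSO; mean S.D., n = 3.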

| IC50 [1] [µM] | IC50 [2] [µM] | Activity [3] [%] | SMILES | Activity (HepG2) |
| --- | --- | --- | --- | --- |
| ≥ 300 | 0.42 | 1.43 | CC(=O)Oc1cc(OCCCCCCO[N+](=O)[O-])cc2oc(-c3ccccc3)cc(=O)c12 |  |
| 63.5 | 7.79 |  | O=c1cc(-c2ccccc2)oc2cc(O)cc(O)c12 [CHRYSIN] | inactive |
| ≥ 300 | 0.86 | 1.68 | CC(=O)Oc1cc(OCCO[N+](=O)[O-])cc2oc(-c3ccccc3)cc(=O)c12 |  |
| 52.5 | 0.13 | 1.26 | O=C(CCCCO[N+](=O)[O-])OCOc1cc(O)c2c(=O)cc(-c3ccccc3)oc2c1 | Active |
| ≥ 300 | 0.39 | 1.48 | CC(=O)Oc1cc(OCCCCO[N+](=O)[O-])cc2oc(-c3ccccc3)cc(=O)c12 |  |
| ≥ 300 | 0.49 | 1.67 | O=c1cc(-c2ccccc2)oc2cc(OCCO[N+](=O)[O-])cc(O)c12 | Active |

Continued, molecule first:

| SMILES | IC50 [1] [µM] | IC50 [2] [µM] | Activity [3] [%] | Activity (HepG2) |
| --- | --- | --- | --- | --- |
| N=C(N)NN [PIMAGEDINE] | 826 |  |  |  |
| O=c1cc(-c2ccccc2)oc2cc(OCCCCCCO[N+](=O)[O-])cc(O)c12 | ≥ 300 | 0.71 | 1.21 | Active |
| O=C(CCCCCCO[N+](=O)[O-])OCOc1cc(O)c2c(=O)cc(-c3ccccc3)oc2c1 | 138 | 0.21 | 1.38 | Active |
| O=C(CCO[N+](=O)[O-])OCOc1cc(O)c2c(=O)cc(-c3ccccc3)oc2c1 | 43.9 | 0.3 | 1.77 |  |
| O=c1cc(-c2ccccc2)oc2cc(OCCCCO[N+](=O)[O-])cc(O)c12 | 75.5 | 0.29 | 1.43 | Active |
